From PubChem
C-LANA FP: blocks KSHV LANA C-terminal domain binding to DNA | inhibition, % at 9 µM | 340,000 compounds, 0.078% hits | MBP-C-LANA/FAM-LBS DNA binding, fluorescence polarization | AID 504423;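 active means highest replicate inhibition at or above 60% at 9 µM, even if other replicates fall short; inactive means all replicates below 60% inhibition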
Keap1-Nrf2 PPI: Keap1-Nrf2 (human) interaction inhibition | Keap1 Kelch-Nrf2 peptide fluorescence polarization, 1536-well | inhibition, % at 9.4 µM | 340,000 compounds, 0.15% hits; in the data active means inhibition above about 12%;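 further: human Keap1 Kelch domain with fluorescein labeled Nrf2 9mer peptide probe; higher means more block of Keap1 binding to Nrf2 peptide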
Target sequence (Q14145 whole entry, looked up, the tested form may be a part): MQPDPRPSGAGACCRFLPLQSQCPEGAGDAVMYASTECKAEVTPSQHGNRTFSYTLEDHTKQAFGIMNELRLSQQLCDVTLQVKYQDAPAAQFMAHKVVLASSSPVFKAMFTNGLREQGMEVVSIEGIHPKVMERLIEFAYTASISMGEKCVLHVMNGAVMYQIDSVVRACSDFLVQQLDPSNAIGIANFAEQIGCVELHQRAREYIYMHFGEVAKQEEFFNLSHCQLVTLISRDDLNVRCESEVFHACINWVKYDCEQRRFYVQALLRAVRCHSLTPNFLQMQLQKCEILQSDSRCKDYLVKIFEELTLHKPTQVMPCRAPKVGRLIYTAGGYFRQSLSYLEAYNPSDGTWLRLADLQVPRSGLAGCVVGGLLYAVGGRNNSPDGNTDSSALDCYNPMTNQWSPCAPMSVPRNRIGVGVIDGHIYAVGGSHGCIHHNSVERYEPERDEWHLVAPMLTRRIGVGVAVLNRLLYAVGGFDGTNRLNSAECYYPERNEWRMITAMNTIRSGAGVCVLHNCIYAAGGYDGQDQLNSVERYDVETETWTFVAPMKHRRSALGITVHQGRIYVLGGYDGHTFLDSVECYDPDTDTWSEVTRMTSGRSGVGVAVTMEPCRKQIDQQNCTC
CAL PDZ FP-1: human CAL PDZ-peptide interaction inhibition | Q9HD26 | purified CAL PDZ, TMR-peptide fluorescence polarization, 1 h | inhibition, % at 20 µM | 330,000 compounds, 0.02% hits;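 active means highest replicate inhibition of at least 40%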
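Control set: unlabelled peptide and DMSO controls / Material: purified CerCALP PDZ construct / Timing: 1 h incubation at room temperature before polarization reading / Doses: 20 µM, one dose / Detection: fluorescence polarization (mP)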
miR-122 sensor: inhibitors of miR-122 in Huh7 cells; 340,000 compounds, 0.3% hits; Huh7 miR-122 Renilla luciferase sensor, 48 h; neutral wells = 0, positive control = 100; activation (reporter increase), % at 12.5 µM;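 active means mean replicate activation score at least 90 and every replicate individually at or above 90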;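 further: higher luciferase means less miR-122 activity so hits act as miR-122 inhibitors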
CAL PDZ FP-2: blocks peptide binding to the human CAL PDZ domain | Q9HD26 | purified CAL PDZ, TMR-peptide fluorescence polarization, 1 h | inhibition, % at 24.9 µM | 300,000 compounds, 0.92% hits;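 active means mean inhibition of at least 30% with at least half of replicates also reaching 30%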
Numbers stand for hits; - = inactive; . = no result shown; ! = a repeat was not active; [ ] = dose if it differs, or a comment. Most compounds without a hit are left out; they make up all but 1.1% or so of the library.

SMILES | C-LANA FP | Keap1-Nrf2 PPI | CAL PDZ FP-1 | miR-122 sensor | CAL PDZ FP-2
CNC(=O)C[C@H]1CC[C@@H]2[C@H](COc3ccc(NC(=O)c4cscn4)cc3C(=O)N2C)O1 | . | . | . | - | .
Cc1ccc(CS(=O)Cc2ccc(C(=O)NCC(C)c3ccccc3)o2)cc1 (configuration not stated) | - | - | - | - | 82
c1ccc(-c2ccc(-c3ccccn3)s2)nc1 | - | - | - | - | 40.9
Cc1cc(C(O)c2ncc(-c3ccccc3C)[nH]2)ccc1F (configuration not stated) | . | . | . | - | .
O=C(CNS(=O)(=O)c1ccc([N+](=O)[O-])cc1)N/N=C/c1ccc(O)cc1O | - | - | . | - | 34.5
CO[C@H]1CN(C)C(=O)c2cc(NS(C)(=O)=O)ccc2OC[C@@H](C)N(C(=O)C2CCC2)C[C@H]1C | . | . | . | - | .
Cc1ccc(S(=O)(=O)Nc2cccc3c2O[C@H](CN(C)Cc2ccc(Cl)c(Cl)c2)[C@@H](C)CN([C@H](C)CO)C3=O)cc1 | . | . | . | - | .
Cc1ccc(NC(=O)c2ccc(S(=O)(=O)N3CCOCC3)cc2)nc1 | - | - | - | 216 | -
C=CCn1cnnc1SCC(=O)NCC1COc2ccccc2O1 (configuration not stated) | - | - | - | . | -
O=C(c1ccc2c(c1)OCO2)C1CCCN(Cc2cc(F)ccc2-n2cccn2)C1 (configuration not stated) | - | - | - | . | 57.0
COc1ccc(/C=N/N2CCN(Cc3ccc(C)cc3)CC2)cc1Br | - | - | - | - | 72
Cc1cc(O)c(CN(C)C)c2c1C(=O)/C(=C/c1ccco1)O2 | - | - | - | . | -
C[C@@H]1CN([C@H](C)CO)C(=O)c2cc(NC(=O)CCN3CCOCC3)ccc2O[C@@H]1CN(C)C(=O)Nc1cccc2ccccc12 | . | . | . | - | .
CN(C)c1ccc2c(c1)[C@@H]1C[C@@H](CC(=O)NCc3ccncc3)O[C@@H](CO)[C@@H]1O2 | . | . | . | - | .
O=C(CSc1ncccc1C(=O)O)NC1CCCCCCC1 | - | - | - | - | 60
COc1ccccc1N(CC(=O)N1CCN(c2ccc(F)cc2)CC1)S(=O)(=O)c1ccc(C)cc1 | - | - | - | - | 54.6
O=C(CNS(=O)(=O)c1cccc(Br)c1)NCCCc1ccccc1 | - | - | - | . | 44
C[C@H](CO)N1C[C@H](C)[C@@H](CN(C)Cc2ccc(C(=O)O)cc2)OCCCC[C@H](C)Oc2ccc(NC(=O)Nc3ccc4c(c3)OCO4)cc2C1=O | . | . | . | - | .
CCc1nnc(NC(=O)c2ccc(NS(=O)(=O)c3ccccc3)cc2)s1 | - | - | - | 211.6 | -
CCC(=O)Nc1ccc(C(=O)Nc2cccc(C)n2)cc1 | - | - | - | 218.5 | -
Cc1nn(C)c(C(=O)Sc2ccccc2)c1[N+](=O)[O-] | - | - | - | - | -
Clc1c(Cl)c(Cl)c2n[nH]nc2c1Cl | - | - | - | . | 79.2
Nc1nc(C2CCCN2S(=O)(=O)c2ccc(Cl)cc2)cs1 (configuration not stated) | - | - | - | - | 46
OC(c1ccc(Cl)c(Cl)c1)c1ncc(-c2ccccc2F)[nH]1 (configuration not stated) | . | . | . | 103.7 | .
C=C(C)CN(CC)C(=O)CSc1ccc(S(=O)(=O)N2CCN(C)CC2)cn1 | - | - | - | - | -
SMILES | C-LANA FP | Keap1-Nrf2 PPI | CAL PDZ FP-1 | miR-122 sensor | CAL PDZ FP-2
CC(=O)c1c(C)[nH]c(C(=O)Nc2ccc(C)c(S(=O)(=O)Nc3ccc(C)cc3C)c2)c1C | - | - | - | 166 | -
C[C@H](CO)N1C[C@H](C)[C@@H](CN(C)C(=O)Nc2ccc(F)cc2)OCCCC[C@H](C)Oc2ccc(NS(=O)(=O)c3ccccc3)cc2C1=O | . | . | . | - | .
CNC[C@H]1Oc2ccc(NC(=O)C3CC3)cc2C(=O)N([C@@H](C)CO)C[C@H]1C | . | . | . | - | .
O=C(OCCOCCN=C1NS(=O)(=O)c2ccccc21)c1ccccc1 | - | - | - | - | -
CCC(=O)c1ccc(N2CCOCC2)c(F)c1 | - | - | - | - | -
CO[C@@H]1CN(C)C(=O)c2cc(NC(=O)c3ccccc3)ccc2OC[C@H](C)N(C(=O)C2CC2)C[C@H]1C | . | . | . | - | .
O=[N+]([O-])c1ccc(Sc2n[nH]c(-c3ccc(Cl)cc3Cl)n2)nc1 | - | - | . | - | 43.5
Cc1noc(NS(=O)(=O)c2ccc(NC(=O)c3ccc(OC(C)C)cc3)cc2)c1C | - | - | - | . | -
O=C(C[C@H]1CC[C@@H](NC(=O)NC2CCCCC2)[C@H](CO)O1)NCc1ccc(F)cc1 | . | . | . | - | .
COC(=O)C1=C(C)NC(C)=C(C(=O)OC)C1C(=O)OC(C)C(=O)c1ccccc1 (configuration not stated) | - | - | - | - | 50.2!
CCC(C)(C)NC(=O)CN(Cc1ccco1)C(=O)CCC(=O)Nc1nccs1 | - | - | - | - | 64
C=CCn1c(NC(=O)c2ccco2)nc2ccccc21 | - | - | 61 | - | 94
C[C@@H]1CCCCO[C@@H](CN(C)C(=O)Nc2cccc3ccccc23)[C@H](C)CN([C@@H](C)CO)C(=O)c2cc(NC(=O)Nc3ccc(F)cc3)ccc2O1 | . | . | . | - | .
CCN(CCO)Cc1csc2ccc(C(C)(C)C)cc12 | - | - | - | . | 56.8
O=C(Nc1ccc(S(=O)(=O)Nc2ncccn2)cc1)c1nn(Cc2ccccc2)c(=O)c2ccccc12 | - | - | - | - | -
COc1ccc(-c2ccc3c(c2)O[C@@H](CN(C)Cc2ccccc2C(=O)O)[C@H](C)CN([C@@H](C)CO)S3(=O)=O)cc1 | . | . | . | - | .
NS(=O)(=O)c1ccc(CNC(=S)NCc2ccc(Cl)cc2)cc1 | - | - | - | - | -
C/C(CC(=O)Nc1ccccn1)=N\NC(=O)c1ccccc1O | - | - | - | 261.6 | -
CC(=O)n1cc(/C=N/NC(=O)c2ccccc2Cl)c2ccccc21 | - | - | - | - | 68
COc1cccc(OCCCCN2CC(C)OC(C)C2)c1 (configuration not stated) | - | - | - | - | 42.1
C[C@@H]1CCCCO[C@@H](CN(C)S(C)(=O)=O)[C@@H](C)CN([C@H](C)CO)C(=O)c2cc(NS(=O)(=O)c3ccc(F)cc3)ccc2O1 | . | . | . | - | .
O=C1C2CCCN2C(=O)N1CCCCN1CCN(c2ccc(F)cc2)CC1 (configuration not stated) | - | - | - | - | -
O=C(/C=C/c1ccc([N+](=O)[O-])cc1)NNC(=O)C1CC1 | - | - | - | - | 74
CC(=O)c1ccc(Oc2ncnc(N)c2[N+](=O)[O-])cc1 | - | - | - | - | -
CC1CCC(C(C)C)C(OCC(O)CNC(C)(C)C)C1 (configuration not stated) | - | - | - | . | 80
CC(C)NC(=O)NC(=O)CSc1nnc(-c2c[nH]c3ccccc23)o1 | - | - | - | - | -
Cn1c(CNC(=O)CCNC(=O)c2cccc(Cl)c2)cc(=O)n(C)c1=O | - | - | - | - | 43
COc1ccc(/C=N/NC(=O)COc2ccccc2-c2ccccc2)cc1 | - | - | - | 129 | -
